The record followed here is ChEMBL document CHEMBL2150903, “Synthesis and screening of novel vitamin E derivatives for anticancer functions” (Eur J Med Chem, 2012).

Activity calls are given as the source filed them. The rule behind the calls is not given here.

What all share (type): functional, cell-based
Assay [1] concerns MCF7. Kind of assay: Induction of apoptosis in human MCF7 cells assessed as PARP cleavage at 20 uM after 15 hrs by Western blot analysis. The essentials: (§1)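 Cells grown in MEM with 10% FBS, glutamine, penicillin/streptomycin, non-essential amino acids and 2× MEM vitamins; serum cut to 2% for treatment. Compounds dissolved in DMSO (40 mM stock); DMSO vehicle control. Treatment 15 h, then Western blot of whole-cell extracts for PARP cleavage. Primary antibody in 0.1% BSA/TBST overnight at 4 °C, then HRP-conjugated secondary. Two separate experiments.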
(In general: In western blotting, separated proteins are transferred to a membrane and probed.)

Assay [2] has as its system MDA-MB-231. As to the kind of experiment: Induction of apoptosis in human MDA-MB-231 cells assessed as PARP cleavage at 20 uM after 15 hrs by Western blot analysis. The method in brief: as §1
The species named for a further assay is Mus musculus. As to the kind of experiment: Induction of apoptosis in mouse 66cl-4GFP cells assessed as PARP cleavage at 20 uM after 15 hrs by Western blot analysis. The essentials:
as §1

Assay [3] has as its system MCF7. Kind of assay: Induction of apoptosis in human MCF7 cells at 20 uM by AnnexinV/PI/FITC-based flow cytometric analysis. A general note: A flow cytometer gives signals particle by particle.
Assay [4] concerns MCF7. As to the kind of experiment: Induction of apoptosis in human MCF7 cells at 40 uM by AnnexinV/PI/FITC-based flow cytometric analysis.
The test system of assay [5] is MDA-MB-231. As to the kind of experiment: Induction of apoptosis in human MDA-MB-231 cells at 20 and 40 uM by […].
The test system of assay [6] is MCF7. As to the kind of experiment: Induction of apoptosis in human MCF7 cells by AnnexinV/PI/FITC-based flow cytometric analysis.
The test system of assay [7] is MDA-MB-231. As to the kind of experiment: Induction of apoptosis in human MDA-MB-231 cells by AnnexinV/PI/FITC-based flow cytometric analysis.

In the case of `CC(C)CCC[C@@H](C)CCC[C@@H](C)CCC[C@]1(C)CCc2cc(O)c(F)cc2O1`, the result with MCF7 [1], in the assay with MDA-MB-231 [2] and in the assay filed under Mus musculus was inactive.

As to `Cc1c(C)c2c(c(C)c1OCC(=O)O)CC[C@@](C)(COCCC(C)CCCC(C)CCCC(C)C)O2` (mixture of isomers), the result in the assay on MCF7 [3], with MCF7 [4], in the assay with MDA-MB-231 [5], with MCF7 [1], with MDA-MB-231 [2] and in the assay filed under Mus musculus was Active. Further, the concentration for a half-maximal effect (EC50) (usually the concentration at which the effect is half-maximal) in the assay on MCF7 [6] came to 21 µM; in the assay with MDA-MB-231 [7], 18 µM.

Turning to `Cc1c(C)c2c(c(C)c1OCC(=O)O)CC[C@](C)(COCCC(C)CCCC(C)CCCC(C)C)O2` (mixture of isomers), the outcome in the assay on MCF7 [4], with MDA-MB-231 [5], in the assay with MCF7 [1], in the assay on MDA-MB-231 [2] and in the assay filed under Mus musculus was Active. Besides, the half-maximal effective concentration (EC50) in the assay with MCF7 [6] amounted to 29 µM; with MDA-MB-231 [7], 16 µM.

Consider `CC(C)CCCC(C)CCCC(C)CCCC1(C)CCc2cc(OCC(=O)O)c(F)cc2O1` (racemic), for which the outcome in the assay on MCF7 [1] and in the assay listed under Mus musculus was Active. The 50% effective concentration (EC50) in the assay on MCF7 [6] was 60 µM; in the assay with MDA-MB-231 [7] it was 34 µM.

On to `CC(C)CCCC(C)CCCC(C)CCOCC1(C)CCc2cc(OCC(=O)O)c(F)cc2O1` (racemic), for which the outcome in the assay with MCF7 [4], in the assay with MDA-MB-231 [5], in the assay with MCF7 [1], in the assay on MDA-MB-231 [2] and in the assay filed under Mus musculus was Active. The results for the concentration for a half-maximal effect (EC50) with MCF7 [6] and with MDA-MB-231 [7] were 35 µM and 27 µM, respectively.

For the molecule `CC(C)CCCC(C)CCCC(C)CCOCC1(C)CCc2cc(O)c(F)cc2O1` (racemic), the result with MCF7 [1] was Active.

Regarding `Cc1c(C)c2c(c(C)c1OCC(=O)O)CC[C@@](C)(CCC[C@H](C)CCC[C@H](C)CCCC(C)C)O2` [.ALPHA.-TOCOPHERYLOXYACETIC ACID], the outcome with MCF7 [3], with MCF7 [4], in the assay on MDA-MB-231 [5], with MCF7 [1], with MDA-MB-231 [2] and in the assay listed under Mus musculus was Active. Also, the concentration giving a half-maximal response (EC50) with MCF7 [6] is 51 µM; in the assay on MDA-MB-231 [7], 35 µM.
